Measurements as given in ChEMBL document CHEMBL1121761, “Antihypertensive pyrrolo[1,2-c]quinazolines and pyrrolo[1,2-c]quinazolinones” (1981).

Experiments:
Format in all cases: functional, Artery
Rattus norvegicus [1] = assay: Change in systolic blood pressure after 50 mg/kg oral administration in spontaneous hypertensive rats after 24 hr
Procedure, shortened: (§1)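 Male spontaneously hypertensive rats, four per dose, received oral doses suspended in 30% PEG 200, 10% PEG 400, 10% EtOH and 50% pH 7.50 phosphate buffer at 0.5 mL/100 g. A first dose of 100 mg/kg was followed by a second dose of 50 mg/kg. Tail-cuff systolic pressure was read before dosing and 2, 4 and 24 h after each dose. Postdose readings were compared with predose readings by paired Student's t test.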

Rattus norvegicus [2] = assay: Change in systolic blood pressure after 50 mg/kg oral administration in spontaneous hypertensive rats after 4 hr; procedure, shortened: as §1
Rattus norvegicus [3] = assay: Change in systolic blood pressure after 100 mg/kg oral administration in spontaneous hypertensive rats after 2 hr; procedure, shortened: as §1
Rattus norvegicus [4] = assay: Change in systolic blood pressure after 100 mg/kg oral administration in spontaneous hypertensive rats after 24 hr; procedure, shortened: as §1
Rattus norvegicus [5] = assay: Change in systolic blood pressure after 50 mg/kg oral administration in spontaneous hypertensive rats after 2 hr; procedure, shortened: as §1
Rattus norvegicus [6] = assay: Change in systolic blood pressure after 100 mg/kg oral administration in spontaneous hypertensive rats after 4 hr; procedure, shortened: as §1
Rattus norvegicus [7] = assay: Change in systolic blood pressure after 33 mg/kg oral administration in spontaneous hypertensive rats after 24 hr
Procedure, shortened: (§2)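 Reference agents were given orally to male SHR, four per dose, as a suspension in PEG 200/PEG 400/EtOH/pH 7.50 phosphate buffer vehicle at 0.5 mL/100 g. Systolic pressure was measured by tail cuff before dosing and at 2, 4 and 24 h after each dose. Predose and postdose levels were compared by paired Student's t test.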

Rattus norvegicus [8] = assay: Change in systolic blood pressure after 33 mg/kg oral administration in spontaneous hypertensive rats after 2 hr; procedure, shortened: as §2
Rattus norvegicus [9] = assay: Change in systolic blood pressure after 33 mg/kg oral administration in spontaneous hypertensive rats after 4 hr; procedure, shortened: as §2
Rattus norvegicus [10] = assay: Change in systolic blood pressure after 25 mg/kg oral administration in spontaneous hypertensive rats after 24 hr; procedure, shortened: as §2
Rattus norvegicus [11] = assay: Change in systolic blood pressure after 25 mg/kg oral administration in spontaneous hypertensive rats after 2 hr; procedure, shortened: as §2
Rattus norvegicus [12] = assay: Change in systolic blood pressure after 25 mg/kg oral administration in spontaneous hypertensive rats after 4 hr; procedure, shortened: as §2
Rattus norvegicus [13] = assay: Change in systolic blood pressure after 12.5 mg/kg oral administration in spontaneous hypertensive rats after 24 hr; procedure, shortened: as §2
Rattus norvegicus [14] = assay: Change in systolic blood pressure after 12.5 mg/kg oral administration in spontaneous hypertensive rats after 2 hr; procedure, shortened: as §2
Rattus norvegicus [15] = assay: Change in systolic blood pressure after 12.5 mg/kg oral administration in spontaneous hypertensive rats after 4 hr; procedure, shortened: as §2

| SMILES | Delta blood pressure (Rattus norvegicus [1]) | Delta blood pressure (Rattus norvegicus [2]) | Delta blood pressure (Rattus norvegicus [3]) | Delta blood pressure (Rattus norvegicus [4]) | Delta blood pressure (Rattus norvegicus [5]) | Delta blood pressure (Rattus norvegicus [6]) | other results |
| --- | --- | --- | --- | --- | --- | --- | --- |
| CCOC(=O)c1cc2n(c1)CN(C)c1ccccc1-2 | 6.5 | 26 | 29 | 31 |  |  |  |
| CCOC(=O)c1cc2c3cc(Cl)ccc3ncn2c1 | 7.5 | 31.3 | 17.5 | 5 | 13.8 | 16.3 |  |
| CC(C)NCC(O)COc1cccc2ccccc12 (configuration not stated) [PROPRANOLOL] |  |  | 18.7 | 32.5 |  | 45 | Delta blood pressure (Rattus norvegicus [7]): 51.2; Delta blood pressure (Rattus norvegicus [8]): 27.5; Delta blood pressure (Rattus norvegicus [9]): 28.7 |
| CCOC(=O)c1cc2n(c1)CN(CCC#N)c1ccccc1-2 |  | 38 | 13.8 | 1.2 | 33 | 11.3 |  |
| CCOC(=O)c1cc2c3ccccc3n(CCC#N)c(=O)n2c1 | 59 | 19 |  | 45 |  | 2 |  |
| COc1ccc2c(c1)nc(O)n1cc(C)cc21 | 12 | 31 | 6 | 15 | 28 | 9 |  |
| Cc1cc2c3ccccc3nc(O)n2c1 | 35 |  |  | 11 | 46 | 39 |  |
| CCOC(=O)c1cc2c3cc(C#N)ccc3ncn2c1 | 6.6 | 33 | 11.6 | 20 | 21.6 | 20 |  |
| CCOC(=O)c1cc2n(c1)CN(C(=O)OCC)c1ccccc1-2 | 23.7 | 42.5 | 6.2 | 20 | 18.7 | 11.2 |  |
| CC#Cc1c(C)cc2c3ccccc3nc(O)n12.Cl | 42 | 30 |  | 20.5 |  | 27 |  |
| COc1cc2nc(N3CCN(C(=O)c4ccco4)CC3)nc(N)c2cc1OC [PRAZOSIN] |  |  |  |  |  |  | Delta blood pressure (Rattus norvegicus [10]): 41.2; Delta blood pressure (Rattus norvegicus [11]): 56.2; Delta blood pressure (Rattus norvegicus [12]): 76.2; Delta blood pressure (Rattus norvegicus [13]): 13.7; Delta blood pressure (Rattus norvegicus [14]): 40; Delta blood pressure (Rattus norvegicus [15]): 48.2 |
